From ChEMBL document CHEMBL3414553, “Novel imidazo[2,1-b]-1,3,4-thiadiazoles as promising antifungal agents against clinical isolate of Cryptococcus neoformans” (2015)
Converted amounts (≈) assume the structure as drawn.

Experiments:
Type in all cases: functional
Aspergillus niger = assay: Antifungal activity against Aspergillus niger ATCC 16404 after 24 hrs by two-fold broth microdilution method; details: ATCC 16404, 24 h
Summary of the method: (§1)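 Strains subcultured one day before testing; colonies suspended in sterile water and adjusted to 0.5 McFarland (1.5 × 10^8 cfu/ml). Two-fold dilutions in MHB (medium pH 7.4 ± 0.1), final 200 to 0.39 µg/ml. Incubated 37 ± 1 °C for 24 h, then resazurin (0.4 mg/ml) added for a further 5 h. MIC read by colour: blue = no growth, pink = growth.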

Pseudomonas aeruginosa = assay: Antibacterial activity against Pseudomonas aeruginosa ATCC 27853 after 24 hrs by two-fold broth microdilution method; details: ATCC 27853, 24 h; summary of the method: as §1
Candida albicans [1] = assay: Antifungal activity against Candida albicans ATCC 90028 after 24 hrs by two-fold broth microdilution method; details: ATCC 90028, 24 h; summary of the method: as §1
Bacillus subtilis = assay: Antibacterial activity against Bacillus subtilis ATCC 6051 after 24 hrs by two-fold broth microdilution method; details: ATCC 6051, 24 h; summary of the method: as §1
Cryptococcus neoformans [2] = assay: Antifungal activity against […] clinical isolate after 24 hrs by two-fold broth microdilution method; summary of the method: as §1
Candida albicans [3] = assay: Antifungal activity against Candida albicans clinical isolate after 24 hrs by two-fold broth microdilution method; summary of the method: as §1
Escherichia coli = assay: Antibacterial activity against Escherichia coli ATCC 35218 after 24 hrs by two-fold broth microdilution method; details: ATCC 35218, 24 h; summary of the method: as §1
Cryptococcus neoformans [4] = assay: Antifungal activity against […] ATCC 66031 after 24 hrs by two-fold broth microdilution method; details: ATCC 66031, 24 h; summary of the method: as §1
Staphylococcus aureus = assay: Antibacterial activity against Staphylococcus aureus ATCC 25923 after 24 hrs by two-fold broth microdilution method; details: ATCC 25923, 24 h; summary of the method: as §1
MDA-MB-231 = assay: Cytotoxicity against human MDA-MB-231 cells
MDA-MB-468 = assay: Cytotoxicity against human MDA-MB-468 cells
MCF7 = assay: Cytotoxicity against human MCF7 cells
[5] = tested on: Mycobacterium tuberculosis; assay: Antimicrobial activity against Mycobacterium tuberculosis H37Rv
Summary of the method: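 M. tuberculosis H37Rv grown 5 d in 7H9-Tw-OADC with 10-point two-fold serial dilutions from DMSO (final DMSO 2%). Top concentration 200 µM, or 50-fold below the stock for poorly soluble compounds. Controls: medium/DMSO background, 100 µM rifampicin for zero growth, DMSO for maximum growth, plus a rifampicin dose-response. Growth read by OD590 and fluorescence (Ex 560/Em 590).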

Structure (SMILES)	MIC (Aspergillus niger)	MIC (Pseudomonas aeruginosa)	MIC (Candida albicans [1])	MIC (Bacillus subtilis)	MIC (Cryptococcus neoformans [2])	MIC (Candida albicans [3])	MIC (Escherichia coli)	MIC (Cryptococcus neoformans [4])	MIC (Staphylococcus aureus)	GI50 (MDA-MB-231)	GI50 (MDA-MB-468)	GI50 (MCF7)	MIC [5]
Cc1ccc(C(=O)/C=C/c2c(-c3ccc(Br)cc3)nc3sc(-c4ccc(Cl)cc4)nn23)cc1	> 200 µg/mL	> 200 µg/mL	50 µg/mL (≈ 93.5 µM)	> 200 µg/mL	6.25 µg/mL (≈ 11.7 µM)	> 200 µg/mL	> 200 µg/mL	3.12 µg/mL (≈ 5.84 µM)	> 200 µg/mL				
C[C@@H]1[C@H](O)[C@@H](C)/C=C/C=C/C=C/C=C/C=C/C=C/C=C/[C@H](O[C@@H]2O[C@H](C)[C@@H](O)[C@H](N)[C@@H]2O)C[C@@H]2O[C@](O)(C[C@@H](O)C[C@@H](O)[C@H](O)CC[C@@H](O)C[C@@H](O)CC(=O)O[C@H]1C)C[C@H](O)[C@H]2C(=O)O [AMPHOTERICIN B]	1.95 µg/mL (≈ 2.11 µM)		0.25 µg/mL (≈ 0.271 µM)		1 µg/mL (≈ 1.08 µM)	25 µg/mL (≈ 27.1 µM)		1 µg/mL (≈ 1.08 µM)					
Cc1ccc(C(=O)/C=C/c2c(-c3ccc(Br)cc3)nc3sc(-c4ccccc4Cl)nn23)cc1	> 200 µg/mL	> 200 µg/mL	50 µg/mL (≈ 93.5 µM)	> 200 µg/mL	100 µg/mL (≈ 187 µM)	> 200 µg/mL	> 200 µg/mL	50 µg/mL (≈ 93.5 µM)	200 µg/mL (≈ 374 µM)				
COc1ccc(-c2nn3c(/C=C/C(=O)c4cccs4)c(-c4ccc(Br)cc4)nc3s2)cc1	> 200 µg/mL	> 200 µg/mL	100 µg/mL (≈ 191 µM)	> 200 µg/mL	200 µg/mL (≈ 383 µM)	> 200 µg/mL	> 200 µg/mL	25 µg/mL (≈ 47.9 µM)	> 200 µg/mL				
O=C(/C=C/c1c(-c2ccc(Br)cc2)nc2sc(-c3ccccc3Br)nn12)c1cccs1	> 200 µg/mL	> 200 µg/mL	> 200 µg/mL	> 200 µg/mL	12.5 µg/mL (≈ 21.9 µM)	> 200 µg/mL	> 200 µg/mL	3.12 µg/mL (≈ 5.47 µM)	> 200 µg/mL				
COc1ccc(C(=O)/C=C2\C(=O)Nc3ccc(Cl)cc32)cc1OC										8.54 µM	4.76 µM	3.95 µM	
Clc1ccc(-c2nn3c(/C=N/C4CC4)c(-c4ccc(Br)cc4)nc3s2)cc1	100 µg/mL (≈ 218 µM)	50 µg/mL (≈ 109 µM)	25 µg/mL (≈ 54.6 µM)	200 µg/mL (≈ 437 µM)	200 µg/mL (≈ 437 µM)	50 µg/mL (≈ 109 µM)	200 µg/mL (≈ 437 µM)	100 µg/mL (≈ 218 µM)	200 µg/mL (≈ 437 µM)				
Brc1ccc(-c2nc3sc(-c4ccccc4)nn3c2/C=N/C2CC2)cc1	100 µg/mL (≈ 236 µM)	50 µg/mL (≈ 118 µM)	25 µg/mL (≈ 59.1 µM)	200 µg/mL (≈ 472 µM)	> 200 µg/mL	50 µg/mL (≈ 118 µM)	200 µg/mL (≈ 472 µM)	100 µg/mL (≈ 236 µM)	200 µg/mL (≈ 472 µM)				
CC1(C)S[C@@H]2[C@H](NC(=O)[C@H](N)c3ccc(O)cc3)C(=O)N2[C@H]1C(=O)O [AMOXICILLIN]		< 0.39 µg/mL		< 0.39 µg/mL			< 0.39 µg/mL		< 0.39 µg/mL				
Cc1ccc(C(=O)/C=C/c2c(-c3ccc(Br)cc3)nc3sc(-c4ccccc4Br)nn23)cc1	> 200 µg/mL	> 200 µg/mL	200 µg/mL (≈ 345 µM)	> 200 µg/mL	12.5 µg/mL (≈ 21.6 µM)	> 200 µg/mL	> 200 µg/mL	1.56 µg/mL (≈ 2.69 µM)	100 µg/mL (≈ 173 µM)				
O=C(/C=C/c1c(-c2ccc(Br)cc2)nc2sc(-c3ccc(Cl)cc3)nn12)c1ccccc1	> 200 µg/mL	> 200 µg/mL	> 200 µg/mL	> 200 µg/mL	12.5 µg/mL (≈ 24 µM)	> 200 µg/mL	> 200 µg/mL	6.25 µg/mL (≈ 12 µM)	> 200 µg/mL				
Brc1ccc(-c2nc3sc(-c4ccc(I)cc4)nn3c2/C=N/C2CCCCC2)cc1	100 µg/mL (≈ 169 µM)	50 µg/mL (≈ 84.6 µM)	25 µg/mL (≈ 42.3 µM)	200 µg/mL (≈ 338 µM)	> 200 µg/mL	50 µg/mL (≈ 84.6 µM)	200 µg/mL (≈ 338 µM)	100 µg/mL (≈ 169 µM)	200 µg/mL (≈ 338 µM)				
Clc1ccccc1-c1nn2c(/C=N/C3CC3)c(-c3ccc(Br)cc3)nc2s1	100 µg/mL (≈ 218 µM)	50 µg/mL (≈ 109 µM)	25 µg/mL (≈ 54.6 µM)	200 µg/mL (≈ 437 µM)	> 200 µg/mL	50 µg/mL (≈ 109 µM)	200 µg/mL (≈ 437 µM)	100 µg/mL (≈ 218 µM)	200 µg/mL (≈ 437 µM)				
O=C(NN=C1CCCCC1)c1ccncc1													30 µg/mL (≈ 138 µM)
O=C(/C=C/c1c(-c2ccc(Br)cc2)nc2sc(-c3ccc(Cl)cc3)nn12)c1cccs1	> 200 µg/mL	> 200 µg/mL	25 µg/mL (≈ 47.5 µM)	> 200 µg/mL	12.5 µg/mL (≈ 23.7 µM)	> 200 µg/mL	> 200 µg/mL	12.5 µg/mL (≈ 23.7 µM)	> 200 µg/mL				
